Test results taken from ChEMBL document CHEMBL1150393, “Evaluation of radiolabeled (hetero)aromatic analogues of N-(2-diethylaminoethyl)-4-iodobenzamide for imaging and targeted radionuclide therapy of melanoma” (J Med Chem, 2008).

Columns and labels:
Conditions in all cases: in vivo
[1] = Ratio of drug level in tumor to lung of C57BL/6 mouse bearing mouse B16-F0 cells at 0.74 to 0.92 MBq, iv after 1 hr; assay type: ADME, organism-based
Method in brief: (§1)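 Tumour and organ radioactive concentrations came from whole-body cryosection counting (40 µm slices, eight per mouse, two mice per time) after tail-vein injection of the [¹²⁵I]-labelled compound (0.1 µmol) into male C57BL6 mice bearing s.c. B16-F0 melanoma. Each value is the ratio of the tumour concentration to the organ concentration.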

Pancreas = assay: Biodistribution in pancreas of C57BL/6 mouse bearing mouse B16-F0 cells at 0.74 to 0.92 MBq, iv after 1 hr; assay type: ADME, organism-based
Method in brief: (§2)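 Male C57BL6 mice with s.c. left-flank B16-F0 melanoma (5 × 10⁵ cells in PBS). Two mice per time point frozen in liquid nitrogen after CO₂ sacrifice. Eight 40 µm whole-body cryosections per mouse read by multiwire proportional counter. cpm/mm² converted to kBq/g and expressed as %ID/g.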

Liver [2] = assay: Biodistribution in liver of C57BL/6 mouse bearing mouse B16-F0 cells at 0.74 to 0.92 MBq, iv after 1 hr; assay type: ADME, organism-based; method in brief: as §2
Blood [3] = assay: Biodistribution in blood of C57BL/6 mouse bearing mouse B16-F0 cells at 0.74 to 0.92 MBq, iv after 6 hrs; assay type: ADME, organism-based; method in brief: as §2
Spleen [4] = assay: Biodistribution in spleen of C57BL/6 mouse bearing mouse B16-F0 cells at 0.74 to 0.92 MBq, iv after 6 hrs; assay type: ADME, organism-based
Method in brief: (§3)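 [¹²⁵I]-labelled compound given iv by tail vein (0.1 µmol per mouse) to male C57BL6 mice bearing s.c. B16-F0 flank tumours (5 × 10⁵ cells in PBS). Two mice per time point were killed by CO₂, frozen in liquid nitrogen and cut into 40 µm cryosections, eight slices per mouse. Slice radioactivity was read on a multiwire proportional counter, converted to kBq/g and reported as %ID/g.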

Kidney [5] = assay: Biodistribution in kidney of C57BL/6 mouse bearing mouse B16-F0 cells at 0.74 to 0.92 MBq, iv after 6 hrs; assay type: ADME, organism-based; method in brief: as §2
[6] = Biodistribution in tumor of C57BL/6 mouse bearing mouse B16-F0 cells at 0.74 to 0.92 MBq, iv after 24 hrs; assay type: ADME, organism-based, Neoplasm; method in brief: as §3
Blood [7] = assay: Biodistribution in blood of C57BL/6 mouse bearing mouse B16-F0 cells at 0.74 to 0.92 MBq, iv after 1 hr; assay type: ADME, organism-based; method in brief: as §2
[8] = Ratio of drug level in tumor to liver of C57BL/6 mouse bearing mouse B16-F0 cells at 0.74 to 0.92 MBq, iv after 24 hrs; assay type: ADME, organism-based; method in brief: as §1
[9] = Drug excretion in mouse B16-F0 cells bearing C57BL/6 mouse urine at 0.74 to 0.92 MBq, iv after 72 hrs; assay type: ADME, organism-based
Method in brief: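 Urine was collected from two B16-F0 tumour-bearing C57BL6 mice for up to 72 h after iv tail-vein injection of the [¹²⁵I]-labelled compound (0.1 µmol). Samples were counted to give cumulative urinary excretion as %ID.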

[10] = Biodistribution in uvea of C57BL/6 mouse bearing mouse B16-F0 cells at 0.74 to 0.92 MBq, iv after 1 hr; assay type: ADME, organism-based, Uveal tract; method in brief: as §3
[11] = Biodistribution in intestinal content of C57BL/6 mouse bearing mouse B16-F0 cells at 0.74 to 0.92 MBq, iv after 1 hr; assay type: ADME, organism-based; method in brief: as §2
Thyroid gland [12] = assay: Biodistribution in thyroid of C57BL/6 mouse bearing mouse B16-F0 cells at 0.74 to 0.92 MBq, iv after 6 hrs; assay type: ADME, organism-based; method in brief: as §3
[13] = Biodistribution in tumor of C57BL/6 mouse bearing mouse B16-F0 cells at 0.74 to 0.92 MBq, iv after 1 hr; assay type: ADME, organism-based, Neoplasm; method in brief: as §3
[14] = Biodistribution in tumor of C57BL/6 mouse bearing mouse B16-F0 cells at 0.74 to 0.92 MBq, iv after 3 hrs; assay type: ADME, organism-based, Neoplasm; method in brief: as §3
Kidney [15] = assay: Biodistribution in kidney of C57BL/6 mouse bearing mouse B16-F0 cells at 0.74 to 0.92 MBq, iv after 1 hr; assay type: ADME, organism-based; method in brief: as §2
Spleen [16] = assay: Biodistribution in spleen of C57BL/6 mouse bearing mouse B16-F0 cells at 0.74 to 0.92 MBq, iv after 1 hr; assay type: ADME, organism-based; method in brief: as §3
[17] = Biodistribution in intestinal content of C57BL/6 mouse bearing mouse B16-F0 cells at 0.74 to 0.92 MBq, iv after 3 hrs; assay type: ADME, organism-based; method in brief: as §2
Liver [18] = assay: Biodistribution in liver of C57BL/6 mouse bearing mouse B16-F0 cells at 0.74 to 0.92 MBq, iv after 24 hrs; assay type: ADME, organism-based; method in brief: as §2
Brain = assay: Biodistribution in brain of C57BL/6 mouse bearing mouse B16-F0 cells at 0.74 to 0.92 MBq, iv after 1 hr; assay type: ADME, organism-based; method in brief: as §2
Spleen [19] = assay: Biodistribution in spleen of C57BL/6 mouse bearing mouse B16-F0 cells at 0.74 to 0.92 MBq, iv after 3 hrs; assay type: ADME, organism-based; method in brief: as §3
[20] = Biodistribution in uvea of C57BL/6 mouse bearing mouse B16-F0 cells at 0.74 to 0.92 MBq, iv after 3 hrs; assay type: ADME, organism-based, Uveal tract; method in brief: as §3
[21] = Biodistribution in uvea of C57BL/6 mouse bearing mouse B16-F0 cells at 0.74 to 0.92 MBq, iv after 72 hrs; assay type: ADME, organism-based, Uveal tract; method in brief: as §3
Thyroid gland [22] = assay: Biodistribution in thyroid of C57BL/6 mouse bearing mouse B16-F0 cells at 0.74 to 0.92 MBq, iv after 3 hrs; assay type: ADME, organism-based; method in brief: as §3
Muscle tissue = assay: Biodistribution in muscle of C57BL/6 mouse bearing mouse B16-F0 cells at 0.74 to 0.92 MBq, iv after 3 hrs; assay type: ADME, organism-based; method in brief: as §2
[23] = Biodistribution in Stomach content of C57BL/6 mouse bearing mouse B16-F0 cells at 0.74 to 0.92 MBq, iv after 6 hrs; assay type: ADME, organism-based; method in brief: as §2
Lung = assay: Biodistribution in lung of C57BL/6 mouse bearing mouse B16-F0 cells at 0.74 to 0.92 MBq, iv after 3 hrs; assay type: ADME, organism-based; method in brief: as §2
[24] = Ratio of drug level in tumor to brain of C57BL/6 mouse bearing mouse B16-F0 cells at 0.74 to 0.92 MBq, iv after 1 hr; assay type: ADME, organism-based; method in brief: as §1
[25] = Biodistribution in Stomach content of C57BL/6 mouse bearing mouse B16-F0 cells at 0.74 to 0.92 MBq, iv after 3 hrs; assay type: ADME, organism-based; method in brief: as §2
Liver [26] = assay: Biodistribution in liver of C57BL/6 mouse bearing mouse B16-F0 cells at 0.74 to 0.92 MBq, iv after 6 hrs; assay type: ADME, organism-based; method in brief: as §2
[27] = Ratio of drug level in tumor to liver of C57BL/6 mouse bearing mouse B16-F0 cells at 0.74 to 0.92 MBq, iv after 1 hr; assay type: ADME, organism-based; method in brief: as §1
[28] = Biodistribution in tumor of C57BL/6 mouse bearing mouse B16-F0 cells at 0.74 to 0.92 MBq, iv after 6 hrs; assay type: ADME, organism-based, Neoplasm; method in brief: as §3
[29] = Biodistribution in intestinal content of C57BL/6 mouse bearing mouse B16-F0 cells at 0.74 to 0.92 MBq, iv after 24 hrs; assay type: ADME, organism-based; method in brief: as §2
[30] = Ratio of drug level in tumor to brain of C57BL/6 mouse bearing mouse B16-F0 cells at 0.74 to 0.92 MBq, iv after 3 hrs; assay type: ADME, organism-based; method in brief: as §1

## CCN(CC)CCNC(=O)c1c[nH]c2ccc([125I])cc2c1=O.Cl.Cl
[1]
  Ratio: 2.28
Pancreas
  Drug uptake: 5.74 % ID/g
Liver [2]
  Drug uptake: 5.16 % ID/g
Blood [3]
  Drug uptake: 0.17 % ID/g
Spleen [4]
  Drug uptake: 0.26 % ID/g
Kidney [5]
  Drug uptake: 0.2 % ID/g
[6]
  Drug uptake: 2.7 % ID/g
Blood [7]
  Drug uptake: 0.42 % ID/g
[8]
  Ratio: 39.14
[9]
  Activity: 23.8%
[10]
  Drug uptake: 5.12 % ID/g
[11]
  Drug uptake: 52.94 % ID/g
Thyroid gland [12]
  Drug uptake: 8.55 % ID/g
[13]
  Drug uptake: 4.7 % ID/g
[14]
  Drug uptake: 4.1 % ID/g
Kidney [15]
  Drug uptake: 2.8 % ID/g
Spleen [16]
  Drug uptake: 1.24 % ID/g
[17]
  Drug uptake: 90.12 % ID/g
Liver [18]
  Drug uptake: 0.07 % ID/g
Brain
  Drug uptake: 0.07 % ID/g
Spleen [19]
  Drug uptake: 0.28 % ID/g
[20]
  Drug uptake: 5.66 % ID/g
[21]
  Drug uptake: 6.79 % ID/g
Thyroid gland [22]
  Drug uptake: 4.33 % ID/g
Muscle tissue
  Drug uptake: 0.13 % ID/g
[23]
  Drug uptake: 22.27 % ID/g
Lung
  Drug uptake: 0.88 % ID/g
[24]
  Ratio: 67
[25]
  Drug uptake: 9.93 % ID/g
Liver [26]
  Drug uptake: 0.32 % ID/g
[27]
  Ratio: 0.91
[28]
  Drug uptake: 5.8 % ID/g
[29]
  Drug uptake: 1.62 % ID/g

## CCN(CC)CCNC(=O)c1ccc2cc([125I])ccc2n1.Cl.Cl
[1]
  Ratio: 2.09
Pancreas
  Drug uptake: 9.8 % ID/g
Liver [2]
  Drug uptake: 10.92 % ID/g
Blood [3]
  Drug uptake: 5.91 % ID/g
Spleen [4]
  Drug uptake: 7.6 % ID/g
Kidney [5]
  Drug uptake: 7.6 % ID/g
[6]
  Drug uptake: 12.1 % ID/g
Blood [7]
  Drug uptake: 7.01 % ID/g
[8]
  Ratio: 5.39
[9]
  Activity: 80.7%
[10]
  Drug uptake: 32.71 % ID/g
[11]
  Drug uptake: 15.78 % ID/g
[13]
  Drug uptake: 19.6 % ID/g
[14]
  Drug uptake: 25.4 % ID/g
Kidney [15]
  Drug uptake: 11.82 % ID/g
Spleen [16]
  Drug uptake: 11.56 % ID/g
[17]
  Drug uptake: 20.65 % ID/g
Liver [18]
  Drug uptake: 2.25 % ID/g
Brain
  Drug uptake: 1.96 % ID/g
Spleen [19]
  Drug uptake: 10.63 % ID/g
[30]
  Ratio: 30.54
[20]
  Drug uptake: 33.1 % ID/g
[21]
  Drug uptake: 18.3 % ID/g
Muscle tissue
  Drug uptake: 1.14 % ID/g
[23]
  Drug uptake: 65.36 % ID/g
Lung
  Drug uptake: 5.58 % ID/g
[24]
  Ratio: 10.02
[25]
  Drug uptake: 34.72 % ID/g
Liver [26]
  Drug uptake: 7.11 % ID/g
[27]
  Ratio: 1.8
[28]
  Drug uptake: 17.2 % ID/g
[29]
  Drug uptake: 1.45 % ID/g
